MsrA inhibitor = bovine MsrA enzyme inhibitors, primary screen, biochemical, absorbance, HTS. Methionine sulfoxide reductase A (Bos taurus). purified bovine MsrA, absorbance read-out. inhibition, % at 15.5 µM. 360,000 compounds, 0.75% hits; in the data active means inhibition above about 4.5%
NR2E3 ag-1 = NR2E3 agonists in two-hybrid cells, primary screen, cell-based, luminescence, CHO-S, Gal4-NCOR/VP16-NR2E3; luciferase; AID 602229, 2012; inhibition of corepressor binding, % at 3.98 µM; Photoreceptor-specific nuclear receptor (Homo sapiens), Q9Y5X4; 360,000 compounds, 0.35% hits;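 active means inhibition above the mean of all tested compounds plus 3 SD, cut at about 70% in these data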;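 further: higher means lower luciferase signal from less NR2E3 corepressor binding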
bovine MsrA act = bovine MsrA enzyme activators, primary screen, biochemical, absorbance, HTS | AID 602163, 2012 | activation, % at 10.6 µM | 360,000 compounds, 0.3% hits | purified bovine MsrA, absorbance read-out; in the data active means activation above about 7.5%
NadD block = inhibitors of S. aureus NadD, primary screen, biochemical, colorimetric, uHTS; purified NadD enzyme, colorimetric absorbance read-out; 360,000 compounds, 0.78% hits; Nicotinate-nucleotide adenylyltransferase NadD (Staphylococcus aureus N315); inhibition, % at 20 µM; in the data active means inhibition above about 26%
NR2E3 ag-2 = inhibitors of NR2E3-RetCOR corepressor binding, primary screen, NR2E3 agonist project, biochemical, TR-FRET, GST-NR2E3, biotin-RetCOR; 1536-well; inhibition of corepressor binding, % at 4.78 µM; 320,000 compounds, 0.12% hits; AID 2300, 2010;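 active means percent inhibition above the cutoff of mean plus 3 SD of all tested compounds, set per screening campaign, cut at about 20% in these data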
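Assay system: NR2E3–RetCOR corepressor complex. Quantity: 1.35 nM GST-NR2E3. Buffer or medium: pH 7.5 Tris-based buffer. Reagent: biotinylated RetCOR corepressor at 7 nM final. Schedule: 5 h at 4 °C. Detection: TR-FRET, emission read at 617 and 671 nm. Replicates: one well per compound, singlicate testing.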
GalR3 antag = GalR3 antagonists in HEK293 cells, primary screen, cell-based, fluorescence readout; inhibition, % at 3 µM; AID 651719, 2012; HEK293 GalR3-CNG cAMP membrane potential fluorescence; galR3 body fused to GalR1 C-terminus; 360,000 compounds, 0.44% hits;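 active means inhibition above the screen-wide average plus 3 SD, cut at about 13% in these data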;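 further: forskolin and galanin both at EC90 stimulate the cells; cAMP rise reported by CNG channel membrane potential dye signal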
Target sequence (O60755 1-299 limits assumed): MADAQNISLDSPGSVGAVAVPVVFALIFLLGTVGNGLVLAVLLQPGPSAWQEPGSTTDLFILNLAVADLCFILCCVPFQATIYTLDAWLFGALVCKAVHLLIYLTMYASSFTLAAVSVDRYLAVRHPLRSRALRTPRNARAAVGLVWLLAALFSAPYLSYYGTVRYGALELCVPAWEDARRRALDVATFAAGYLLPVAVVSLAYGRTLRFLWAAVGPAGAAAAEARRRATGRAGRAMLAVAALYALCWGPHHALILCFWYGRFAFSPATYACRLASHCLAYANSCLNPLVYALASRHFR
Numbers stand for hits; n = inactive; x = not tested or not shown. Rows were chosen to be rich in hits. Some 2.5% of all compounds tested hit in one or more screens of this group.

SMILES	MsrA inhibitor	NR2E3 ag-1	bovine MsrA act	NadD block	NR2E3 ag-2	GalR3 antag
CC(C)(C)C1C/C(=C/c2ccccn2)C(=O)/C(=C/c2ccccn2)C1 (stereo unspecified)	x	96	n	n	n	x
CC1(C)CC(=O)c2sc(NS(=O)(=O)c3ccc(Cl)cc3)nc2C1	n	n	n	n	n	n
Cc1nc2c(C)cccn2c(=O)c1NC(=O)COc1ccccc1	n	n	n	n	n	n
COc1cc(OC)c2c(O)c3c(c(-c4c5c(c(O)c6c(OC)cc(OC)cc46)CO[C@@H](C)[C@H]5O)c2c1)[C@H](O)[C@H](C)OC3	x	n	n	50	n	x
N#CCCN(C(=O)COC(=O)Cc1ccc(Br)cc1)c1ccccc1	n	n	n	n	n	n
O=C(CSc1nnc(-c2ccncc2)o1)NCc1ccccc1Cl	n	n	n	n	n	n
COc1ccc(S(N)(=O)=O)cc1C(=O)NNC(=O)C1COc2ccccc2O1 (stereo unspecified)	n	n	n	n	x	n
Cc1ccc(-c2nc(CSCC(=O)Nc3cc(C)on3)c(C)o2)cc1	n	n	n	n	n	n
CCN(CC)c1ccc(/C=N/n2c(=S)[nH]nc(C)c2=O)cc1	4.7	n	n	n	n	n
O=C(CSc1cccc[n+]1[O-])Nc1cc2c(cc1Cl)C(=O)c1ccccc1C2=O	n	n	n	34	n	n
COc1ccc(-c2cc(C#N)nc(Cl)n2)cc1	5.1	n	n	n	n	n
Cc1cccc(NC(=O)Cn2c(O)c(N=NC(=O)c3ccccc3O)c3ccccc32)c1	n	n	n	35	n	n
COc1ccc(C(=O)c2ccccc2)c2c(O)ccc(C(=O)c3ccccc3)c12	n	n	n	31	n	n
CCOc1ccc(N(C)S(=O)(=O)c2ccc(C)c(C(=O)NCc3cccs3)c2)cc1	n	n	n	n	n	n
O=C(Cn1c2c(c(=O)n3ncnc13)CCC2)N/N=C/c1ccc(Cl)cc1	n	n	n	n	n	n
COc1ccc(Cl)cc1NC(=S)NNC(=O)CC(C)C	n	n	n	n	n	n
O=C(N/N=C/c1cc(Cl)cc([N+](=O)[O-])c1O)NC12CC3CC(CC(C3)C1)C2	n	n	n	40	n	n
Cc1cccc2sc(NNC(=O)c3ccc(S(=O)(=O)N4CCCC(C)C4)cc3)nc12 (stereo unspecified)	n	n	n	n	n	x
COc1cc(OC)cc(-c2c(-c3cccs3)c3cc(-c4ccc(SC)cc4)ccc3n2C)c1	n	n	n	n	n	n
O=C(CSc1nc2ccc(NC(=O)CSc3nnnn3Cc3ccccc3)cc2s1)Nc1ccccc1	n	n	n	n	n	n
CC1(C)C(/C=C/C=C/C=C/C=C2\N(CCCCS(=O)(=O)O)c3ccc4ccccc4c3C2(C)C)=[N+](CCCCS(=O)(=O)[O-])c2ccc3ccccc3c21	x	n	n	67	27	x
Cc1[nH]c2ccccc2c1/C=N/Nc1ccc([N+](=O)[O-])cc1S(=O)(=O)Nc1ccc(Cl)cc1	n	n	n	38	n	n
CCN(CC)c1nc(C#N)cc(-c2ccc(OC)cc2)n1	8.0	n	n	n	n	n
O=C(NCCCO)C(=O)NCCc1ccc(Cl)cc1	n	n	n	n	n	n
COc1ccc(/C=C/C(=O)c2ccc[nH]2)c(OC)c1OC	4.6	n	n	n	n	n
SMILES	MsrA inhibitor	NR2E3 ag-1	bovine MsrA act	NadD block	NR2E3 ag-2	GalR3 antag
Cc1ccc(S(=O)(=O)N2CCCCC2)cc1NC(=O)CSc1nnc(N)s1	n	n	n	n	n	n
Oc1cccc(C=Nc2cccc3ccccc23)c1O	n	n	n	45	n	n
Cc1ccc(S(=O)(=O)Oc2ccc(/C=C3\C(=N)N4N=C(S(C)(=O)=O)SC4=NC3=O)cc2)cc1	n	n	n	34	n	n
O=C(CSc1nccn1-c1ncc(C(F)(F)F)cc1Cl)c1ccc(Br)cc1	x	n	n	n	n	x
CCC1=C(OC(=O)N(CC)CC)N2C(=O)OC(=NCc3ccccc3)[C@]2(C)[C@H]2C1=CC[C@H]1C(=O)N(CC(=O)OC)C(=O)[C@H]12	n	n	n	n	n	n
CCOc1ncccc1C(=O)Nc1ccccc1C(=O)NCc1ccc2c(c1)OCO2	n	n	n	n	n	n
O=C(NC1CCN(Cc2ccccc2)CC1)c1cccc(S(=O)(=O)Nc2ccc(Br)cc2)c1	n	n	n	n	n	n
CSc1ccc(/C=N/NC(=O)CN2CCN(Cc3ccccc3Cl)CC2)cc1	n	n	n	n	n	n
COc1ccc(NC(=O)Cn2c(=O)oc3cc(S(=O)(=O)N4CCCC4)ccc32)cc1	n	n	n	n	n	n
COc1cccc(/C=N/Nc2nc(Nc3ccc([N+](=O)[O-])cc3)nc(N3CCCC3)n2)c1O	n	n	n	35	n	n
CCOCCn1c2ccccc2c2nc3ccccc3nc21	4.7	n	n	n	n	n
Cc1cc(-c2csc(NC(=O)c3ccc(=O)[nH]c3)n2)c(C)n1Cc1ccco1	n	n	n	67	n	n
O=C(NNC1=NS(=O)(=O)c2ccccc21)c1ccccc1	n	n	n	n	n	n
O=C(Cc1c[nH]c2ccccc12)Nc1nnc(C2CC2)s1	n	n	n	n	n	n
